# Entries after “also recorded” stand apart in the source; their conditions may differ.
# Experiments:
# [1] = tested on: monocyte chemoattractant protein‐1 (MCP‐1); assay: Plasma MCP-1 by ELISA; type: in vivo; conditions: high dose (50 mg/kg), 16 weeks, apoE−/− mice
# How it was run: (§1)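 Overnight-fasted plasma collected from high-fat-fed apoE−/− mice after 16 weeks of i.p. dosing 3 times weekly (10 or 50 mg/kg per day, or scrambled peptide). High-sensitivity CRP and MCP-1 were quantified with commercial ELISA kits.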
# A172 human glioblastoma = assay: Cellular cholesterol efflux in A172 human cells; type: cell-based; conditions: 4 hours
# How it was run: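 A172 human glioblastoma cells were grown in DMEM with 10% FBS and antibiotics, then labelled with ³H‑cholesterol. Efflux ran in serum‑free medium with 0.2% BSA, 5 μmol/L T0901317 and 5 μmol/L 9‑cis‑retinoic acid, with or without 10 μmol/L probucol. Acceptor was human apoA‑I or test peptide at 20 μg/mL, or a molar dose series, for 4 h. n=4–5; mean±SD.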
# apoE‐deficient mice [2] = assay: Plasma lipoprotein profiles analyzed by HPLC, 16-week treatment; type: in vivo; conditions: 3 times a week, 16 weeks
# How it was run: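 Plasma from apoE−/− mice after 16-week i.p. dosing (3 times weekly) was separated by HPLC into 20 particle-size subfractions. Each subfraction was assayed enzymatically for total cholesterol, free cholesterol, triglycerides and phospholipids; mean±SD.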
# [3] = tested on: monocyte‐derived macrophages from an ABCA1‐deficient Tangier disease patient; type: cell-based, human; conditions: 20 μg/mL, 4 hours, n=4
# How it was run: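 Peripheral blood monocyte‑derived macrophages came from a healthy volunteer and a Tangier disease patient, with ethics approval and written consent. Cells were isolated by Lymphoprep density separation and labelled with ³H‑cholesterol. Efflux was run in serum‑free 0.2% BSA medium with or without 20 μg/mL human apoA‑I or test peptide for 4 h. n=4; mean±SD.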
# [4] = human whole plasma, 60 minutes at 37°C; FAMP5 0.2 to 2.0 mg/mL, ACD-FAMP5 2.0 mg/mL
# How it was run: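 Human whole plasma was incubated with saline, test peptide (0.2 to 2.0 mg/mL) or acridone-labelled peptide (2.0 mg/mL) for 60 min at 37°C. Samples were run on agarose gel electrophoresis with cholesterol staining, transferred to PVDF and immunoblotted with goat anti-human apoA-I antibody. The fluorescent label was visualized on the gel under UV light.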
# C‐reactive protein (CRP) = assay: Plasma high-sensitive CRP by ELISA; type: in vivo; conditions: low (10 mg/kg) and high (50 mg/kg) doses, 16 weeks, apoE−/− mice
# How it was run: as §1
# RAW264 macrophages = assay: Ex vivo cholesterol efflux mediated by plasma HDL of treated mice; type: in vivo; conditions: high-dose 50 mg/kg, 16 weeks; apoB-depleted plasma, 8Br-cAMP-treated RAW264 macrophages
# How it was run: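 Plasma collected after 16 weeks of i.p. treatment of high-fat-fed apoE−/− mice. ApoB-depleted plasma served as acceptor for ³H-cholesterol-labelled RAW264 macrophages. Macrophages were pretreated with 0.3 mmol/L 8Br-cAMP and kept in serum-free medium with 0.2% BSA.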
# ABCA1 [5] = target: T1, ABCA1 (Homo sapiens, UniProt O95477); assay: Probucol-inhibitable, ABCA1-specific cholesterol efflux in A172 cells; type: cell-based; conditions: probucol 10 μmol/L
# How it was run: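 A172 glioblastoma cells, labelled with ³H-cholesterol, were held in serum-free 0.2% BSA medium with 5 μmol/L T0901317 and 5 μmol/L 9-cis-retinoic acid. Cells were exposed for 4 h to 20 μg/mL acceptor, with or without 10 μmol/L probucol. ABCA1-dependent efflux was taken as the probucol-inhibitable fraction.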
# [6] = Size analysis of HDL interacting with FAMP; conditions: human HDL 2.22 mg/mL, 60 minutes at 37°C; 50, 250, 500 μg/mL FAMP5
# How it was run: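 Human HDL, adjusted to 2.22 mg/mL in saline containing 0.1% EDTA (pH 7.4), was incubated with 50, 250 or 500 μg/mL test peptide for 60 min at 37°C. Samples were run on nondenaturing 5–20% gradient polyacrylamide gel in Tris-glycine (pH 7.5) for 3 h at 20 mA on ice, then stained with Coomassie R-250.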
# Circular dichroism = type: physicochemical; conditions: CD spectra in water, 200 to 260 nm
# How it was run: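 Spectra of peptides and human apoA-I (17.8 to 178 μmol/L) recorded at 25°C in a thermostatted quartz cell with 0.1 mm path length, scanning 200–260 nm. Results expressed as mean residue ellipticity (deg cm² dmol⁻¹).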
# ABCA1 [7] = target: T1, ABCA1; assay: Cholesterol efflux in COS-7 cells transiently transfected with human ABCA1 cDNA; type: cell-based; conditions: 20 μg/mL, 4 hours, n=6 to 7
# How it was run: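 COS‑7 cells were kept in DMEM with 10% FBS and antibiotics and seeded at 80–90% confluence. They were transfected by lipofection with human ABCA1 cDNA in pcDNA3.1 (with ABCG1 in pEdsRed‑N1), or with mock vector. Cells were then ³H‑cholesterol labelled, and efflux was measured in serum‑free medium with 0.2% BSA.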
# apoE‐deficient mice [8] = assay: Plasma lipid profiles by enzymatic assay, 16-week treatment; type: in vivo; conditions: 16 weeks; for HDL Cholesterol / Total Cholesterol / Triglyceride: 3 times a week, high-fat-fed apoE-deficient mice, mean±SD
# How it was run: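 Overnight-fasting plasma taken after 16 weeks from 19 of 23 high-fat-fed apoE−/− mice. Dosing was i.p. 3 times weekly with scrambled peptide or test peptide at 10 or 50 mg/kg per day. Total cholesterol, triglyceride and HDL cholesterol were measured by enzymatic assay; mean±SD.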
# [9] = high-dose 50 mg/kg per day i.p., n=7, mean±SD
# [10] = low-dose 10 mg/kg per day i.p., n=5, mean±SD
# [11] = high-dose 50 mg/kg per day i.p., n=7
# [12] = low-dose 10 mg/kg per day i.p., n=5
# T1 sequence (O95477 whole entry): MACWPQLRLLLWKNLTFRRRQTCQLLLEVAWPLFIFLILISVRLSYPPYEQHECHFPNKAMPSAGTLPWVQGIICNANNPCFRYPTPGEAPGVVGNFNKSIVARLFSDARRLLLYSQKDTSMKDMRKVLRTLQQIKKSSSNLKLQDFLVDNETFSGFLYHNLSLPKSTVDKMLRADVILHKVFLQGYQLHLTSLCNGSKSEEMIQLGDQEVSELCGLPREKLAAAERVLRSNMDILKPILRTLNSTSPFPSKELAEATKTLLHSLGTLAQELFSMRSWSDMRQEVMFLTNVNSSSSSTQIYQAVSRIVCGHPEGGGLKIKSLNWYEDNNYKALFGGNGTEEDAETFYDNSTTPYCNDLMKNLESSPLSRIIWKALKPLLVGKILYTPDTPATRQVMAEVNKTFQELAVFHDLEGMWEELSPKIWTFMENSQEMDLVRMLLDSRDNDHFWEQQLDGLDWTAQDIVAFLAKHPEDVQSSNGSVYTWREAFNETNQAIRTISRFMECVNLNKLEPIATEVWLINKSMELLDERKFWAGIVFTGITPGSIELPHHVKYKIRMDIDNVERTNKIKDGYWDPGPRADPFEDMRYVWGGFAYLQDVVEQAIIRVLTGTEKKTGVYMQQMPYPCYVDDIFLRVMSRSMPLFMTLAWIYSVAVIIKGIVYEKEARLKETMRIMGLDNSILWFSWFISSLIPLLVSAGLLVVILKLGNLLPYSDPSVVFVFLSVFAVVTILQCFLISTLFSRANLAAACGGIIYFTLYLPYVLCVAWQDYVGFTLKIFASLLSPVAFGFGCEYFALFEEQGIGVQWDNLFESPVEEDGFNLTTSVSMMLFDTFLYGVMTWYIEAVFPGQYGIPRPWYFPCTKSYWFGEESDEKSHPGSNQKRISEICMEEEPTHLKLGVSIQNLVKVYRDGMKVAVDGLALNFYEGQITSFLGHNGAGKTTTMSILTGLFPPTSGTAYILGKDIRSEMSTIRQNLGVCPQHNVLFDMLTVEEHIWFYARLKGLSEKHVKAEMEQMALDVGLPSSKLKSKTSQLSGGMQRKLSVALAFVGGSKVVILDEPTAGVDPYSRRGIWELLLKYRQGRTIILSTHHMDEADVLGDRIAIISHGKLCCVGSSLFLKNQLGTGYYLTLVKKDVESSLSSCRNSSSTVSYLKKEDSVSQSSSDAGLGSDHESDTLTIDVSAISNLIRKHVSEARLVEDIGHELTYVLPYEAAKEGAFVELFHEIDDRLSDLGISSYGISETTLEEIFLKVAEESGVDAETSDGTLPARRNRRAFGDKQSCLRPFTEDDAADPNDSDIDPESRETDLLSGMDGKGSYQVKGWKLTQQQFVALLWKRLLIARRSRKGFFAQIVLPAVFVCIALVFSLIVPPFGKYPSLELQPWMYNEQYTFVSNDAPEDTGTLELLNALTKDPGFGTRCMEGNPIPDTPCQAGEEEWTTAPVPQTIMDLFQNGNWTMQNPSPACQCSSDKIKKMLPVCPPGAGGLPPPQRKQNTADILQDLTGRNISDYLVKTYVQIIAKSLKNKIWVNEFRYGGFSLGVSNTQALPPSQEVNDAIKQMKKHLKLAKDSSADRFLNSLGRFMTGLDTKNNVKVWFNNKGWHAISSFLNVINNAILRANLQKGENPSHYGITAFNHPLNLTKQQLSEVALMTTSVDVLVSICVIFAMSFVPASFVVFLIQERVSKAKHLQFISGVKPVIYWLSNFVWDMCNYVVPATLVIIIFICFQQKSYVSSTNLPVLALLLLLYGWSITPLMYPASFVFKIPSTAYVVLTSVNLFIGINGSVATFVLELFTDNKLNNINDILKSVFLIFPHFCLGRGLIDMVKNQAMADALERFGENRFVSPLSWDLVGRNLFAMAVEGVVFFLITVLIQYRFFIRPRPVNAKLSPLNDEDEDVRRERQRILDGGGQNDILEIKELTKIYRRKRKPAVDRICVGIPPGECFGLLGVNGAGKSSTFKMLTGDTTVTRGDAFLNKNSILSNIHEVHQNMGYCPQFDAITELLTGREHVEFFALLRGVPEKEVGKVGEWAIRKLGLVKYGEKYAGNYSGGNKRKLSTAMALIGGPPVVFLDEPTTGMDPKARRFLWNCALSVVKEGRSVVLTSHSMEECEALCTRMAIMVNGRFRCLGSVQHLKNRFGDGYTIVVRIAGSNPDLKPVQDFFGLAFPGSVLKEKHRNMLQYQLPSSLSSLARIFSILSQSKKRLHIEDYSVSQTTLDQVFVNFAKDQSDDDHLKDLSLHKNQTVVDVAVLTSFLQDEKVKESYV
substance,measurement,setting,value
H-ALEHLFTLYEKALKALEDLLKKLL-OH [FAMP5],plasma MCP‐1 levels,[1],significantly reduced
same,dose dependence of cholesterol efflux on a molar basis,"A172 human glioblastoma; A172 cells, presence or absence of 5 μmol/L T0901317 or 9-cis-retinoic acid, n=4",dose‐dependent induction of cholesterol efflux with saturation effects
same,cellular cholesterol efflux: differences of terminal end modifications,"A172 human glioblastoma; A172 cells, 20 μg/mL, n=5",no influence by the modification of terminal ends
same,effect of ABCA1 inactivation (probucol) on peptide-mediated cholesterol efflux,"A172 human glioblastoma; probucol 10 μmol/L, 20 μg/mL",drastically inhibited; also recorded: not completely abolished
same,"Cholesterol, CM (>80 nm)",apoE‐deficient mice [2]; [9],173.4 ± 24.0 mg/dL
same,"Cholesterol, HDL (8 to 16 nm)",apoE‐deficient mice [2]; [9],20.3 ± 3.1 mg/dL
same,"Cholesterol, LDL (16 to 30 nm)",apoE‐deficient mice [2]; [9],157.9 ± 32.1 mg/dL
same,"Cholesterol, VLDL (30 to 80 nm)",apoE‐deficient mice [2]; [9],509.1 ± 73.8 mg/dL
same,"Free cholesterol, CM (>80 nm)",apoE‐deficient mice [2]; [9],76.6 ± 13.7 mg/dL
same,"Free cholesterol, HDL (8 to 16 nm)",apoE‐deficient mice [2]; [9],10.0 ± 1.1 mg/dL
same,"Free cholesterol, LDL (16 to 30 nm)",apoE‐deficient mice [2]; [9],75.0 ± 14.1 mg/dL
same,"Free cholesterol, VLDL (30 to 80 nm)",apoE‐deficient mice [2]; [9],213.8 ± 33.7 mg/dL
same,"Phospholipids, CM (>80 nm)",apoE‐deficient mice [2]; [9],84.3 ± 14.2 mg/dL
same,"Phospholipids, HDL (8 to 16 nm)",apoE‐deficient mice [2]; [9],23.1 ± 5.2 mg/dL
same,"Phospholipids, LDL (16 to 30 nm)",apoE‐deficient mice [2]; [9],110.6 ± 26.5 mg/dL
same,"Phospholipids, VLDL (30 to 80 nm)",apoE‐deficient mice [2]; [9],259.9 ± 44.9 mg/dL
same,"Triglyceride, CM (>80 nm)",apoE‐deficient mice [2]; [9],22.1 ± 6.6 mg/dL
same,"Triglyceride, HDL (8 to 16 nm)",apoE‐deficient mice [2]; [9],3.7 ± 1.3 mg/dL
same,"Triglyceride, LDL (16 to 30 nm)",apoE‐deficient mice [2]; [9],10.4 ± 2.2 mg/dL
same,"Triglyceride, VLDL (30 to 80 nm)",apoE‐deficient mice [2]; [9],35.8 ± 9.7 mg/dL
same,"Cholesterol, CM (>80 nm)",apoE‐deficient mice [2]; [10],175.4 ± 40.4 mg/dL
same,"Cholesterol, HDL (8 to 16 nm)",apoE‐deficient mice [2]; [10],22.0 ± 3.7 mg/dL
same,"Cholesterol, LDL (16 to 30 nm)",apoE‐deficient mice [2]; [10],133.1 ± 16.1 mg/dL
same,"Cholesterol, VLDL (30 to 80 nm)",apoE‐deficient mice [2]; [10],529.9 ± 135.3 mg/dL
same,"Free cholesterol, CM (>80 nm)",apoE‐deficient mice [2]; [10],70.7 ± 14.4 mg/dL
same,"Free cholesterol, HDL (8 to 16 nm)",apoE‐deficient mice [2]; [10],9.1 ± 0.6 mg/dL
same,"Free cholesterol, LDL (16 to 30 nm)",apoE‐deficient mice [2]; [10],65.6 ± 6.0 mg/dL
same,"Free cholesterol, VLDL (30 to 80 nm)",apoE‐deficient mice [2]; [10],220.1 ± 49.0 mg/dL
same,"Phospholipids, CM (>80 nm)",apoE‐deficient mice [2]; [10],78.4 ± 15.3 mg/dL
same,"Phospholipids, HDL (8 to 16 nm)",apoE‐deficient mice [2]; [10],29.1 ± 4.9 mg/dL
same,"Phospholipids, LDL (16 to 30 nm)",apoE‐deficient mice [2]; [10],94.4 ± 10.4 mg/dL
same,"Phospholipids, VLDL (30 to 80 nm)",apoE‐deficient mice [2]; [10],263.8 ± 53.4 mg/dL
same,"Triglyceride, CM (>80 nm)",apoE‐deficient mice [2]; [10],26.1 ± 16.8 mg/dL
same,"Triglyceride, HDL (8 to 16 nm)",apoE‐deficient mice [2]; [10],2.9 ± 1.2 mg/dL
same,"Triglyceride, LDL (16 to 30 nm)",apoE‐deficient mice [2]; [10],9.5 ± 2.3 mg/dL
same,"Triglyceride, VLDL (30 to 80 nm)",apoE‐deficient mice [2]; [10],38.1 ± 19.4 mg/dL
same,cholesterol efflux in Tangier disease macrophages vs healthy subject,[3],suppressed
same,conversion of α HDL to pre‐β HDL on agarose gel electrophoresis,[4],shifted the α HDL band to the pre‐β HDL position; also recorded: completely converted α HDL to pre‐β HDL
same,plasma high‐sensitive CRP levels,C‐reactive protein (CRP),equally suppressed
same,ex vivo cholesterol efflux mediated by HDL of treated mice,RAW264 macrophages,significant increase
same,"percentage of probucol‐inhibitable, ABCA1‐specific cholesterol efflux",ABCA1 [5],significantly higher than that in L‐4F; also recorded: significantly lower than human apoA‐I
same,HDL particle size on polyacrylamide gel electrophoresis,[6],generated pre‐β1 HDL‐like small particles
same,α‐helical conformation (CD spectra),Circular dichroism,formed strong α‐helical conformations
same,cholesterol efflux after transient transfection with ABCA1 cDNA vs mock,ABCA1 [7],significantly upregulated
same,HDL Cholesterol,apoE‐deficient mice [8]; [11],12.6 ± 3.7 mg/dL
same,Total Cholesterol,apoE‐deficient mice [8]; [11],1439.5 ± 271.5 mg/dL
same,Triglyceride,apoE‐deficient mice [8]; [11],102.7 ± 18.3 mg/dL
same,"effect on plasma total cholesterol, triglyceride, and HDL cholesterol levels","apoE‐deficient mice [8]; low and high doses, enzymatic assay",no significant effects
same,HDL Cholesterol,apoE‐deficient mice [8]; [12],16.6 ± 4.8 mg/dL
same,Total Cholesterol,apoE‐deficient mice [8]; [12],1532.8 ± 589.6 mg/dL
same,Triglyceride,apoE‐deficient mice [8]; [12],120.0 ± 41.6 mg/dL

# From paper PMC3698760 (Journal of the American Heart Association: Cardiovascular …, 2013)
